Experimental data as given in ChEMBL document CHEMBL1149182, “Cyclodextrin-derived diorganyl tellurides as glutathione peroxidase mimics and inhibitors of thioredoxin reductase and cancer cell growth” (J Med Chem, 2004).

How the values were obtained:
Thioredoxin reductase [1] = molecular target: T1, Thioredoxin reductase (Homo sapiens, UniProt Q16881+Q9NNW7+Q86VQ6); assay: Inhibition of thioredoxin reductase in the presence of thioredoxinand insulin; format: protein assay
Summary of the method: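 Insulin reduction coupled to Trx/TrxR, final concentrations: 100 mM HEPES pH 7.2, 5 mM EDTA, 1 mM NADPH, 1.0 μM TrxR, 0.8 μM Trx, 2.5 mg/mL bovine insulin plus inhibitor. 30 min at 37 °C, stopped with 6 M guanidine HCl/50 mM Tris pH 8.0/10 mM DTNB, absorbance at 412 nm. IC50 for 50% inhibition of thionitrobenzoate formation.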

MCF7 = assay: Inhibition of growth of MCF-7 breast cancer cells in culture; format: functional, cell-based; conditions: Homo sapiens
Summary of the method: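 Human MCF-7 cells seeded at 3000/well in DMEM + 10% FBS, 16 h at 37 °C, 5.5% CO2, then compound 0.1–20 μM for 72 h. MTT added for 3 h, formazan dissolved in DMSO, dual OD read at 595/655 nm. Viability given as % of untreated control. IC50 is concentration halving growth versus control. Triplicate determinations.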

Thioredoxin reductase [2] = molecular target: T1, Thioredoxin reductase; assay: Inhibition of thioredoxin reductase; format: protein assay
Summary of the method: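 TrxR-only activity in HE buffer (100 mM HEPES pH 7.2, 5 mM EDTA) with 1.0 μM TrxR, 10 mM DTNB, 1 mM NADPH and inhibitor (final). Compound and enzyme added first, reaction started with NADPH/DTNB at 37 °C. OD 412 nm read every 10 s for initial linear rates. IC50 is 50% inhibition of thionitrobenzoate formation.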

SMILES | IC50 (Thioredoxin reductase [1]) [µM] | IC50 (MCF7) [µM] | IC50 (Thioredoxin reductase [2]) [µM]
CN(C)c1ccc([Te]CC2O[C@@H]3O[C@@H]4C(CO)O[C@H](O[C@@H]5C(CO)O[C@H](O[C@@H]6C(CO)O[C@@H](O[C@@H]7C(CO)O[C@H](O[C@@H]8C(CO)O[C@H](O[C@@H]9C(CO)O[C@H](O[C@H]2C(O)C3O)C(O)C9O)C(O)C8O)C(O)C7O)C(O)C6O)C(O)C5O)C(O)C4O)cc1 (stereo partly specified) | 3.4 | 10.4 | 0.26
COc1ccc([Te]CC2O[C@@H]3O[C@@H]4C(CO)O[C@H](O[C@@H]5C(CO)O[C@H](O[C@@H]6C(CO)O[C@@H](O[C@@H]7C(CO)O[C@H](O[C@@H]8C(CO)O[C@H](O[C@@H]9C(CO)O[C@H](O[C@H]2C(O)C3O)C(O)C9O)C(O)C8O)C(O)C7O)C(O)C6O)C(O)C5O)C(O)C4O)cc1 (stereo partly specified) | 7.6 | 4.6 | 1.6
OCC1O[C@@H]2O[C@@H]3C(C[Se]c4ccccc4)O[C@H](O[C@@H]4C(CO)O[C@H](O[C@@H]5C(CO)O[C@H](O[C@@H]6C(CO)O[C@@H](O[C@@H]7C(CO)O[C@H](O[C@@H]8C(CO)O[C@H](O[C@H]1C(O)C2O)C(O)C8O)C(O)C7O)C(O)C6O)C(O)C5O)C(O)C4O)C(O)C3O (stereo partly specified) | 18 | 10.2 | 17.8
OCC1O[C@@H]2O[C@@H]3C(CO)O[C@H](O[C@@H]4C(CO)O[C@H](O[C@@H]5C(CO)O[C@@H](O[C@@H]6C(CO)O[C@H](O[C@@H]7C(C[Te]CC8O[C@@H]9O[C@@H]%10C(CO)O[C@@H](O[C@@H]%11C(CO)O[C@H](O[C@@H]%12C(CO)O[C@H](O[C@@H]%13C(CO)O[C@H](O[C@@H]%14C(CO)O[C@H](O[C@@H]%15C(CO)O[C@H](O[C@H]8C(O)C9O)C(O)C%15O)C(O)C%14O)C(O)C%13O)C(O)C%12O)C(O)C%11O)C(O)C%10O)O[C@H](O[C@@H]8C(CO)O[C@H](O[C@H]1C(O)C2O)C(O)C8O)C(O)C7O)C(O)C6O)C(O)C5O)C(O)C4O)C(O)C3O (stereo partly specified) | 0.5 | 1.4 | 2.4
CCCC[Te]CC1O[C@@H]2O[C@@H]3C(CO)O[C@H](O[C@@H]4C(CO)O[C@H](O[C@@H]5C(CO)O[C@@H](O[C@@H]6C(CO)O[C@H](O[C@@H]7C(CO)O[C@H](O[C@@H]8C(CO)O[C@H](O[C@H]1C(O)C2O)C(O)C8O)C(O)C7O)C(O)C6O)C(O)C5O)C(O)C4O)C(O)C3O (stereo partly specified) | 1.2 | 6 | 18
OCC1O[C@@H]2O[C@@H]3C(C[Te]c4ccc(O)cc4)O[C@H](O[C@@H]4C(CO)O[C@H](O[C@@H]5C(CO)O[C@H](O[C@@H]6C(CO)O[C@@H](O[C@@H]7C(CO)O[C@H](O[C@@H]8C(CO)O[C@H](O[C@H]1C(O)C2O)C(O)C8O)C(O)C7O)C(O)C6O)C(O)C5O)C(O)C4O)C(O)C3O (stereo partly specified) | 4 | 1.6 | 18
OCC1O[C@@H]2O[C@@H]3C(C[Te]c4ccccc4)O[C@H](O[C@@H]4C(CO)O[C@H](O[C@@H]5C(CO)O[C@H](O[C@@H]6C(CO)O[C@@H](O[C@@H]7C(CO)O[C@H](O[C@@H]8C(CO)O[C@H](O[C@H]1C(O)C2O)C(O)C8O)C(O)C7O)C(O)C6O)C(O)C5O)C(O)C4O)C(O)C3O (stereo partly specified) | 7.6 | 10.1 | 1.6
